Source: PubChem (several laboratories)
Shown are actives, neighbours in structure and some others; about 2.1% of the full set was active somewhere.
Runt-SMMHC FRET: inhibitors of human RUNX1 Runt domain binding to CBFb-SMMHC | Q01196+Q13951 | Cerulean-Runt/Venus-CBFb-SMMHC FRET ratio 530/480, 1 h | inhibition, % at 20 µM | actives 0.74% (n = 220,000) | AID 1434;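 active means mean inhibition across duplicate retests at 20 µM reaching about 50%, limit read from the data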;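 further: 0% = DMSO wells and 100% = wells with excess untagged CBFb-SMMHC; inhibitors lower the FRET ratio by blocking Runt binding to CBFb-SMMHC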
Target sequence (Q01196 whole entry, looked up, the tested form may be a part): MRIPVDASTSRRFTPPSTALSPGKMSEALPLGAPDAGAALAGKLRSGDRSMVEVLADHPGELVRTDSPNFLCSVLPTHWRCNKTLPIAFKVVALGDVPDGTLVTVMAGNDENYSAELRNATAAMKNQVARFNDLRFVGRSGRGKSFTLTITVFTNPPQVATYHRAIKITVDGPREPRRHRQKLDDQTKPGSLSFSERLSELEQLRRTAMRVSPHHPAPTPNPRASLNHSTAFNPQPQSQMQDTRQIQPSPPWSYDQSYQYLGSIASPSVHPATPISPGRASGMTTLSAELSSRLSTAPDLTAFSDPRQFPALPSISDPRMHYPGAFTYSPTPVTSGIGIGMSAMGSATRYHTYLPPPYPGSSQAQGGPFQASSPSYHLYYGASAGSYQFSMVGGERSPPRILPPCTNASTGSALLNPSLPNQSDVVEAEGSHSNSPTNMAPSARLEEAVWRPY
Target sequence (Q13951 whole entry, looked up, the tested form may be a part): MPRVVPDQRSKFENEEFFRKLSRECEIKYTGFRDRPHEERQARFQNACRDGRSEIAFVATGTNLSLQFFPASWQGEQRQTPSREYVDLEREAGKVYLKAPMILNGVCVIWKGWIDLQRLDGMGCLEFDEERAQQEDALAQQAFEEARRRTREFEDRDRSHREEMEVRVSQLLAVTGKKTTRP
FAS TE block: FAS thioesterase (human) inhibition. recombinant FAS-TE, OMFH fluorogenic substrate, fluorescence endpoint. inhibition, % at 15 µM. actives 0.67% (n = 360,000). AID 602261;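 active means compounds whose normalised, plate-corrected inhibition of enzyme fluorescence in the single-dose primary screen is 50% or more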;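 further: 0% = DMSO with enzyme and 100% = substrate without enzyme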
Runt-CBFb FRET: inhibitors of human RUNX1 Runt domain binding to CBFb. Cerulean-Runt/Venus-CBFb FRET ratio 530/480, 1 h. actives 0.46% (n = 220,000). Q01196+Q13951. inhibition, % at 20 µM;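 active means inhibition over about 50% at 20 µM in the single-dose screen, limit read from the data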;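 further: 0% = DMSO wells and 100% = excess unlabeled CBFb competitor control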
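Doses: 20 µM compound in 1% DMSO | Material: Cerulean-labeled Runt domain protein | Amount: Each fluorescent fusion protein 100 nM | Schedule: Two 1 h room-temperature incubations shielded from light | Measured by: FRET fluorescence | Evaluation: Loss of energy transfer signal | Controls: Unlabeled CBFb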
RanGTP-Imp inh: inhibitors of RanGTP-importin-beta interaction, primary screen, biochemical, FRET, CFP-Ran, YFP-importin-beta, homogeneous. cell-free CFP-Ran/YFP-importin-beta FRET ratio. inhibition, % (test concentration not listed). actives 1.1% (n = 300,000). AID 2216;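 active means more than half of the replicate wells show a fall in the fluorescence ratio signal beyond about 16%, limit read from the data, passing the limit was not always enough; inconclusive means exactly half of the replicate wells pass the set limit; inactive means fewer than half of replicates pass the limit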;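 further: 0% = DMSO wells and 100% = Ran loaded with GDP instead of GTP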
m-calpain inh: inhibitors of pig calpain II. actives 0.37% (n = 220,000). inhibition, % at 16 µM. purified calpain II, fluorogenic peptide substrate, 30 min;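 active means inhibition above about 50%, limit read from the data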
An asterisk follows results filed as active; i = inactive; ? = inconclusive; · = not tested or not shown.

SMILES	Runt-SMMHC FRET	FAS TE block	Runt-CBFb FRET	RanGTP-Imp inh	m-calpain inh
CCOC(=O)CCC(=O)NCc1ccc2c(c1)cc(C)n2C	-21.1	-4.1	-3.8	-0.5	6.9
Cc1cccn2c(=O)c(C=C(C#N)C#N)c(N3CCN(c4ccccc4)CC3)nc12	·	25.4	·	25.0*	·
CCC(=O)N1CCN(c2ccccc2NC(=S)NC(=O)c2ccco2)CC1	·	4.6	·	2.3	·
C[C@H](CO)N1C[C@H](C)[C@@H](CN(C)CC2CCCCC2)Oc2ccc(NC(=O)Cn3cnnn3)cc2C1=O	·	-2.7	·	·	·
CCOC(=O)NCc1ccc2c(c1)cc(C)n2C	-19.5	-1.4	-11.7	84.8*	-6.8
CC(C)(O)C1Cc2cc(/C=C/C(=O)O)c(O)cc2O1 (centres undefined)	63.1*	-0.5	32.0	-2.6	-152.5
COc1ccc2c3c([nH]c2c1)C1CC2C(CC(O)C(OC)C2C(=O)O)CN1CC3 (centres undefined)	-7.5	-7.7	-0.7	28.0*	-58.9
CCOc1ccc2nc(NCCNC(=O)c3cc(OC)c(OC)c(OC)c3)c(C#N)cc2c1	·	-3.0	·	112.5*	·
CC(=O)Nc1ccc(OCC[n+]2cccc(C(N)=O)c2)cc1	-3.2	-7.1	0.2	-1.4	-13.9
CC1CC(O)C(C)CN1 (centres undefined)	-3.3	-4.1	1.0	-0.2	-11.9
NS(=O)(=O)c1ccc(NC(=O)N2c3ccccc3Sc3ccccc32)cc1	-4.5	·	-1.0	5.7	-8.2
Clc1ccc(CSc2nnc(-c3c[nH]c4ccccc34)o2)cc1	-1.7	26.6	1.5	2.1	23.2
COCCN1C(=O)N[C@@H](c2ccccc2)[C@H](C(=O)OC)[C@H]1C	·	-7.1	·	-1.5	·
Cc1cccn2c(=O)c(/C=C(\C#N)C(=O)NC3CCS(=O)(=O)C3)c(N3CCC(C(N)=O)CC3)nc12 (centres undefined)	63.2*	-2.3	134.0*	?	-399.4
CC(C)Cn1c(-c2csc(C(C)C)c2)n[nH]c1=S	1.4	1.5	-0.2	2.8	54.1*
CC(C)CC(C(=O)O)N1C(=O)C2C3CC(C2C1=O)C1C(c2ccccc2)c2sc(=O)[nH]c2SC31 (centres undefined)	29.3	-15.3	12.9	100.3*	6.2
N#CC(C#N)=C1C=C2C=C(N3CCCCC3)CCC2CC1 (centres undefined)	77.2*	·	-50.4	·	31.7
COc1ccc(C(=O)/C=C\c2ccc(NC(=O)c3cccs3)cc2)cc1	-24.7	8.3	-3.3	22.7*	-55.4
O=C1c2ccccc2C(=O)N1Cc1nc2ccccc2c(=O)n1CCCn1ccnc1	-2.2	-13.1	0.2	·	3.4
O=C(CSc1nc(-c2ccccc2)nc2c1Cc1ccccc1O2)Nc1ccc(C(=O)O)cc1	-31.2	4.8	40.3	·	43.1
N#C/C(=C\c1ccc(Cl)cc1)c1nc2ncccc2[nH]1	33.6	9.3	16.9	36.0*	-89.7
CCOC(=O)c1ccc(CC(=O)c2ccc(O)c(O)c2O)o1	30.3	-3.6	48.8	-8.7	57.9*
COc1ccc2cc(C(=O)NCc3ccccc3)c(=Nc3ccc(C(=O)O)cc3)oc2c1	-2.5	4.6	-5.1	0.2	13.7
CS/C(=N\S(=O)(=O)c1ccccc1)c1ccccc1	-4.9	-4.0	11.9	2.9	-9.0
CN(CC(=O)Nc1cccc(S(=O)(=O)NC2=NCCCCC2)c1)Cc1ccc(C(C)(C)C)cc1	0.5	66.0*	-8.2	-0.2	26.5
SMILES	Runt-SMMHC FRET	FAS TE block	Runt-CBFb FRET	RanGTP-Imp inh	m-calpain inh
CC1(C)CC(NC(=O)c2ccc(Cl)c(S(=O)(=O)N(Cc3ccccc3)c3ccccc3)c2)CC(C)(C)N1	·	-4.5	·	-3.6	·
CCN(C)C1CN(Cc2cn(Cc3ccc(C)cc3)nn2)S(=O)(=O)C1 (centres undefined)	·	-7.5	·	·	·
O=C(Cn1cnc2ccccc2c1=O)Nc1nc2ccccc2s1	1.8	-0.4	0.9	-2.4	-20.3
C=CC[C@H](CC(=O)NCCO)C(=O)N[C@H](COC(=O)[C@@H](CC=C)Cc1ccc(F)cc1)Cc1ccccc1	·	19.3	·	·	·
CNC(=O)/C(C#N)=C/c1cn(CC(=O)NCc2ccco2)c2ccccc12	1.0	-1.3	0.8	2.4	-41.4
COC(=O)C1=C(C)N=C2SC(C#N)=C(N)N2C1c1ccc(OC)cc1 (centres undefined)	-19.2	4.1	-5.7	21.1*	-223.8
O=C(CSc1nc(-c2ccc(F)cc2)nc2c1Cc1ccccc1O2)Nc1ccc(C(=O)O)cc1	-2.8	11.3	43.4	·	79.2*
CC(=O)c1c(N2CCN(Cc3ccccc3)CC2)nc(=S)n(-c2ccccc2)c1C	98.0*	-8.0	46.2	85.3*	3.0
CC(C)c1ccc(OCC(=O)Nc2c3c(nn2C(C)(C)C)CS(=O)(=O)C3)cc1	·	2.0	·	3.0	·
COc1ccc(CN(C)C(=O)CNC(=O)CNC(=O)c2ccc(Cl)cc2Cl)cc1F	·	-5.3	·	?	·
CC1=[N+]([O-])C(C)(C)N(O)C1(C)C	0.6	-10.2	-1.5	-3.1	-1.4
COc1ccccc1[C@@H]1C(c2ccc(F)cc2)=NN(c2ccccc2)[C@H]1C(=O)N1CCOC1=O	19.8	83.9*	8.7	1.5	-91.2
Cc1ccc(NC(=O)CSc2nccn2C)cc1F	·	-6.8	·	-2.1	·
COc1cc(CNc2nc(C)c([N+](=O)[O-])c(C)c2C#N)cc(OC)c1	1.5	30.0	-2.6	-0.7	65.8*
O=c1cc(-c2ccc(O)cc2)oc2cc(O)c(C3OC(CO)C(O)C(O)C3O)c(O)c12 (centres undefined)	86.7*	-4.0	38.3	6.7	-57.0
CCn1c(=N)c(C(=O)OC)cc2c(=O)n3ccccc3nc21	40.3	·	27.2	·	·
COc1ccc(S(=O)(=O)N2CCCCC2)cc1NC(=O)CN(C)C1CCCCC1	0.9	18.7	-0.8	1.9	53.0*
CCCCCCc1cc2cc(S(=O)(=O)c3ccc(F)c(Cl)c3)c(=O)oc2cc1O	63.2*	5.6	19.2	130.1*	-3.9
CCCn1c(=N)c(C#N)cc2c(=O)n3ccccc3nc21	76.0*	-2.4	31.7	179.1*	-108.8
CC1CCN(CCCNc2cc(NCCO)c([N+](=O)[O-])c3nonc23)CC1	·	-1.1	·	-2.5	·
Cc1cccn2c(=O)c3cc(C#N)c(=N)n(CCN4CCOCC4)c3nc12	93.9*	-8.0	75.9*	86.5*	-483.6
COc1ccc(Nc2ccc([N+](=O)[O-])cn2)cc1	·	17.0	·	-3.8	·
Cn1cc(-c2csc(C(C)(O)c3cccnc3)n2)cn1 (centres undefined)	·	-10.4	·	·	·
Cc1cccc(OCCNS(=O)(=O)c2ccc(Cl)cc2)c1	·	14.5	·	·	·
CCOC(=O)c1ccc[n+](CC(=O)c2ccccc2)c1	-8.7	-7.4	-3.3	25.2*	10.0
Cc1cccc(NCN2C(=O)c3ccncc3C2=O)n1	-0.1	-7.0	-2.2	19.4*	13.8
Cc1cnc(C(=O)N(CC(C)C)c2c(N)n(CC(C)C)c(=O)[nH]c2=O)cn1	·	-8.5	·	·	·
Oc1ccccc1-c1csc(-c2ccccc2)n1	-1.7	21.7	-1.4	1.1	2.9
CCOc1ccccc1C1C(C#N)=C(N)Oc2cc(N)ccc21 (centres undefined)	105.1*	-5.8	11.7	138.9*	-48.4
